According to publication PMC4091826 (Molecular Biology of the Cell, 2014):

B1: E467A (protein)
chain: QSTKVQGSVIGIDLGTTNSAVAIMEGKVPKIIENAEGSRTTPSVVAFTKEGERLVGIPAKRQAVVNPENTLFATKRLIGRRFEDAEVQRDIKQVPYKIVKHSNGDAWVEARGQTYSPAQIGGFVLNKMKETAEAYLGKPVKNAVVTVPAYFNDSQRQATKDAGQIVGLNVLRVVNEPTAAALAYGLEKSDSKVVAVFDLGGGTFDISILDIDNGVFEVKSTNGDTHLGGEDFDIYLLREIVSRFKTETGIDLENDRMAIQRIREAAEKAKIELSSTVSTEINLPFITADASGPKHINMKFSRAQFETLTAPLVKRTVDPVKKALKDAGLSTSDISEVLLVGGMSRMPKVVETVKSLFGKDPSKAVNPDEAVAIGAAVQGAVLSGEVTDVLLLDVTPLSLGIETLGGVFTRLIPRNTTIPTKKSQIFSTAAAGQTSVEIRVFQGARELVRDNKLIGNFTLAGIPPAPKGVPQIEVTFDIDADGIINVSARDKATNKDSSITVAGSSGLSENEIEQMVNDAEKFKSQDEARKQAIETANKADQLANDTENSLKEFEGKVDKAEAQKVRDQITSLKELVARVQGGEEVNAEELKTKTEELQTSSMKLFEQLYKNDSNNNNNNNGNNAESGETKQ

Key:
human mtHsp70 [1] = assay: Single-turnover basal ATPase assay, human mtHsp70; assay type: biochemical; settings: 25°C, buffer A, versus wild type, Figure 1C
Method in brief: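 Purified protein (100 μg) was loaded on ice for 3 min with 50 μM ATP and 25 μCi [γ-32P]ATP in buffer A (25 mM HEPES-KOH pH 7.5, 100 mM KCl, 10 mM Mg(OAc)2). Complexes were isolated immediately on Sephadex G50 and frozen in liquid nitrogen; they contained 1 μM protein. Hydrolysis was then run at 25°C in buffer alone, without stimulators.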

human mtHsp70 [2] = assay: Stimulation of ATPase activity by P5 peptide, human mtHsp70; assay type: biochemical; settings: 250-fold molar excess of P5; Figure 1D
Method in brief: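 Human mtHsp70[ATP] complexes were formed by incubating 100 μg protein with 50 μM ATP and 25 μCi [γ-32P]ATP on ice for 3 min in buffer A (25 mM HEPES-KOH pH 7.5, 100 mM KCl, 10 mM Mg(OAc)2). Complexes were isolated by Sephadex G50 (1 μM protein) and snap-frozen. Single-turnover hydrolysis was run at 25°C in buffer A, either alone (basal) or with P5 peptide.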

[3] = tested on: fluorescein-labeled P5 peptide (F-P5); assay: Fluorescence anisotropy equilibrium binding of F-P5 peptide to Ssc1 proteins; settings: F-P5, versus wild type
Ssc1 [4] = assay: Single-turnover basal ATPase assay, Ssc1; assay type: biochemical, S. cerevisiae; settings: 25°C, buffer A, versus wild type
Ssc1 [5] = assay: ATP-induced substrate release by fluorescence anisotropy, Ssc1; assay type: biochemical, S. cerevisiae; settings: 2.5 mM ATP, 5 μM Ssc1[F-P5], anisotropy decrease up to 5 min
yeast cells = assay: Growth phenotype; assay type: cell-based, S. cerevisiae; settings: minimal medium or 5-FOA medium, serial dilutions
Ssc1 [6] = assay: Limited proteolytic cleavage by trypsin; assay type: biochemical, S. cerevisiae; settings: 1:100 (wt/wt) trypsin, 25°C, SDS-PAGE
Tim44 = assay: Coimmunoprecipitation of Ssc1 with Tim44; assay type: binding, S. cerevisiae; settings: mitochondrial lysates, anti-Ssc1, presence or absence of 1 mM ATP; Figure 6A
Hsp60 = Hsp60 precursor accumulation assay; assay type: cell-based, S. cerevisiae; settings: shift to 37°C for 2 h, immunoblot; Figure 6B
Method in brief: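 Yeast strains were grown in YPD at 28°C to early log phase, then shifted to 37°C for 2 h. Cells equivalent to 2 OD A600 were taken before and after the shift and lysed in 0.1 N NaOH. Whole-cell extracts were run on SDS–PAGE and immunoblotted for Hsp60 to detect its precursor (p) and mature (m) forms.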

Cytb2(47)-DHFR = assay: In vitro import kinetics of Cytb2; assay type: biochemical, S. cerevisiae; settings: isolated mitochondria, 37°C preincubation; Figure 6, C and D
Method in brief: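 Saturating purified precursor plus 8 mM each ATP and NADH added. Time points stopped with valinomycin, then proteinase K (quenched with PMSF). Anti-DHFR immunoblot; intermediate form plotted over time, maximum wild-type import set as 100%.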

mitochondrial mass = assay: Mitochondrial mass estimation by 10-N-nonyl acridine orange flow cytometry; assay type: cell-based, S. cerevisiae; settings: in comparison to wild type; Figure 6E
Method in brief: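 Per strain, cells equal to 0.2 OD at A600 were stained with 10-N-nonyl acridine orange, a cardiolipin-binding dye, and analysed by flow cytometry to estimate total mitochondrial mass.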

Molecule | fold enhancement in basal ATPase activity (human mtHsp70 [1]) [fold] | stimulation of ATPase activity by P5 substrate peptide, in words (human mtHsp70 [2]) | fold reduced affinity for the substrate vs wild type [3] [fold] | fold increase in basal ATPase activity (Ssc1 [4]) [fold] | substrate (peptide) release upon ATP addition (Ssc1 [5]) [%] | growth phenotype, in words (yeast cells) | trypsin cleavage pattern, in words (Ssc1 [6]) | interaction with Tim44, in words (Tim44) | Hsp60 precursor accumulation, in words (Hsp60) | rate of precursor translocation into mitochondria, in words (Cytb2(47)-DHFR) | reduction in mitochondrial mass (mitochondrial mass) [%]
mtHsp70Q488A | 2.75 | marked decrease in stimulation of ATPase activity by P5 substrate peptide |  |  |  |  |  |  |  |  | 
B1 |  |  | ~8.6 | 4.85 | ~38 | viable at 30 °C but displayed temperature sensitivity at 34 and 37 °C | the 30-kDa bands were very unstable and rapidly degraded further into smaller-sized fragments | interacted negligibly with Tim44 even in the absence of ATP | significant levels of Hsp60 precursor form as compared with wild type | impairment in translocation rate | 30
